The source made the active and inactive calls. No cut-off for these calls is given here.
Key:
CHO = assay: Cytotoxicity against CHO cells after 48 hrs by MTS assay; type: cell-based; details: Cricetulus griseus
In short: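 CHO cells plated at 10000 cells/mL and incubated overnight. Drug from DMSO stock added, final DMSO <1%. Incubated 48 h at 37 °C, 5% CO2, then MTS reagent for 4 h more. Absorbance read at 490 nm. Run in triplicate; IC50 taken from a plot of relative A490 vs drug concentration.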

[1] = Activation of MAPK signaling pathway in mock-transfected HEK293T cells at 10 uM after 20 to 24 hrs by luciferase-based Elk1 reporter gene assay relative to control; type: cell-based; details: Homo sapiens, HEK-293T
In short: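 HEK293T cells transiently transfected with 0.1 μg Elk1, 5 μg Luc and empty pcDNA3 (PathDetect trans Elk1 system). After 5 h, washed, seeded at 20,000 cells/well in DMEM, 1% FBS, 2 mM L-glutamine, 1% pen-strep, 1% DMSO. Compound at 10 μM; 37 °C, 5% CO2, 20−24 h. Bright-Glo luminescence; % effect = 100% × (treated/1% DMSO control luminescence) − 100%.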

[2] = Inverse agonist activity at human cytomegalovirus US28 receptor transfected in HEK293T cells assessed as activation of MAPK signaling pathway at 10 uM after 20 to 24 hrs by luciferase-based Elk1 reporter gene assay relative to control; type: cell-based; details: Human betaherpesvirus 5, HEK-293T
In short: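 HEK293T transiently transfected with 0.1 μg Elk1, 5 μg Luc and 5 μg US28 vector (PathDetect trans Elk1), reading US28-driven MAPK/Elk1 signaling. After 5 h, seeded 20,000 cells/well in DMEM, 1% FBS, 2 mM L-glutamine, 1% pen-strep, 1% DMSO with compound; 37 °C, 5% CO2, 20−24 h. Bright-Glo luciferase luminescence vs no-compound control. Triplicates, 3−5 experiments; curves normalized, pooled, fitted by nonlinear regression.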

[3] = Inverse agonist activity at human cytomegalovirus US28 receptor transfected in HEK293T cells assessed as activation of MAPK signaling pathway after 20 to 24 hrs by luciferase-based Elk1 reporter gene assay; type: cell-based, Human betaherpesvirus 5, HEK-293T
In short: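 HEK293T cells transiently co-transfected with Elk1 (0.1 μg), Luc (5 μg) and US28 vector (5 μg); 5 h later washed, seeded at 20,000 cells/well in DMEM, 1% FBS, 2 mM L-glutamine, 1% penicillin-streptomycin, 1% DMSO with compound; 37 °C, 5% CO2, 20–24 h; BrightGlo luminescence. 3–5 experiments in triplicate, pooled normalized sigmoid fits give EC50 and efficacy.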

[4] = Human betaherpesvirus 5, HEK-293T, read-out: EC50
[5] = Human betaherpesvirus 5, HEK-293T, read-out: pEC50 (converted)

| Compound | IC50 (CHO) [µM] | Activity [1] [%] | Efficacy [2] [%] | EC50 [3, 4] [µM] | EC50 [3, 5] [µM] | EC50 ([3]; hek-293t) | Activity [2] |
| --- | --- | --- | --- | --- | --- | --- | --- |
| COc1ccc(Br)cc1-c1cc(=O)c2c(OCc3ccccc3)cccc2o1 | 96.6 | -3 | -89 | 3.5 | 3.47 | – | – |
| COc1ccccc1/C=C/C(=O)c1c(O)cccc1OCc1ccccc1 | – | – | – | – | – | ND(toxic) | – |
| COc1ccc(Cl)cc1-c1oc2ccccc2c(=O)c1O | 25 | 2 | -42 | 1.32 | 1.32 | – | – |
| COc1ccc(Br)cc1-c1oc2ccccc2c(=O)c1O | 88.5 | -11 | – | – | – | – | inactive |
| COc1ccc(I)cc1/C=C/C(=O)c1ccccc1O | 6.7 | 100 | -94 | 5.5 | 5.5 | – | – |
| COc1ccccc1-c1cc(=O)c2ccccc2o1 | 64.8 | 3 | – | – | – | – | inactive |
| COc1ccccc1-c1cc(=O)c2c(OCc3ccccc3)cccc2o1 | 17.5 | -40 | -49 | 7.3 | 7.24 | – | – |
| COc1ccc(Cl)cc1/C=C/C(=O)c1ccccc1O | 8.4 | -30 | -58 | 7.8 | 7.76 | – | – |
| COc1ccc(Cl)cc1C1CC(=O)c2ccccc2O1 (stereo unspecified) | – | -14 | – | – | – | – | inactive |
| COc1ccccc1-c1cc(=O)c2c(O)cccc2o1 | > 100 | 2 | – | – | – | – | inactive |
| COc1ccc(C)cc1-c1oc2ccccc2c(=O)c1O | 54.6 | 0 | -38 | 1.78 | 1.78 | – | – |
| COc1ccccc1-c1oc2ccccc2c(=O)c1O | > 100 | -1 | -19 | 4.6 | 4.57 | – | – |
| CCOc1ccc(Br)cc1-c1oc2ccccc2c(=O)c1O | 13.5 | -31 | -41 | 0.8 | 0.832 | – | – |
| CCOc1ccc(Br)cc1/C=C/C(=O)c1ccccc1O | 7.2 | -3 | -88 | 5 | 5.01 | – | – |
| COc1ccc(Br)cc1C1CC(=O)c2ccccc2O1 (stereo unspecified) | 67.9 | -5 | – | – | – | – | inactive |
| COc1ccc(Br)cc1/C=C/C(=O)c1c(O)cccc1OC | 6.1 | 290 | -95 | 6 | 6.03 | – | – |

| Compound | IC50 (CHO) [µM] | Activity [1] [%] | Efficacy [2] [%] | EC50 [3, 4] [µM] | EC50 [3, 5] [µM] | EC50 ([3]; hek-293t) | Activity [2] |
| --- | --- | --- | --- | --- | --- | --- | --- |
| COc1ccc(Br)cc1/C=C/C(=O)c1c(O)cccc1OCc1ccccc1 | 8.1 | – | – | – | – | ND(toxic) | – |
| COc1cc(Br)cc(-c2oc3ccccc3c(=O)c2O)c1OC | > 100 | -28 | – | – | – | – | inactive |
| COc1ccc(Br)cc1-c1cc(=O)c2c(O)cccc2o1 | 75.2 | -16 | – | – | – | – | inactive |
| COc1ccc(Br)cc1/C=C/C(=O)c1ccccc1O | 8.7 | -29 | -44 | 7.8 | 7.76 | – | – |
| COc1ccc(I)cc1-c1oc2ccccc2c(=O)c1O | 17.9 | -23 | – | – | – | – | inactive |
| COc1ccc(Br)cc1/C=C/C(=O)c1ccc2ccccc2c1O | 15.6 | 35 | -92 | 2.9 | 2.88 | – | – |
| COc1cc(OC)c(/C=C/C(=O)c2ccccc2O)cc1Br | 16.9 | 5 | -55 | 4.9 | 4.9 | – | – |
| COc1ccc(Br)cc1-c1oc2cccc(OC)c2c(=O)c1O | 17.3 | -1 | – | – | – | – | inactive |
| COc1ccc(C)cc1/C=C/C(=O)c1ccccc1O | 14.2 | -4 | 52 | 10 | – | – | – |
| COc1ccc(Br)cc1-c1cc(=O)c2ccccc2o1 | > 100 | -17 | -55 | 8.1 | 8.13 | – | – |
| COc1ccccc1/C=C/C(=O)c1ccccc1O | 25.5 | 8 | 67 | 1.4 | 1.45 | – | – |
| COc1cc(Br)cc(/C=C/C(=O)c2ccccc2O)c1OC | 7.2 | -42 | -52 | 6.7 | 6.61 | – | – |
| CCOc1ccc(Cl)cc1-c1oc2ccccc2c(=O)c1O | > 100 | -17 | -41 | 0.31 | 0.309 | – | – |
| COc1cc(OC)c(-c2oc3ccccc3c(=O)c2O)cc1Br | 18.3 | -17 | – | – | – | – | inactive |
| CCOc1ccc(Cl)cc1/C=C/C(=O)c1ccccc1O | 6.8 | 33 | -76 | 6.4 | 6.46 | – | – |
